Laboratory results reported in publication PMC5940653 (Leukemia, 2018).

Tested on: STAT3/5 phosphorylation in NK-S1 cells
Experiment: Wash-out assay
Format: cell-based
Conditions: NK-S1, 1.0 μM pre-treatment for 2 h
In short: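 NK-S1 cells were grown in DMEM with 10% FBS and 10% equine serum, seeded at 2.5 × 10^6 per well, and exposed to 1.0 µM test compound or DMSO for 2 h. Cells were washed twice in PBS and resuspended in complete medium without inhibitor. They were harvested at washout and 0.5, 1, 2 and 4 h later. Phospho- and total STAT3/5 were immunoblotted, 15 μg protein per lane.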

Compound: C[C@@H]1CCN(C(=O)CC#N)C[C@@H]1N(C)c1ncnc2[nH]ccc12 [Tofacitinib]
- recovery of phosphorylated STAT3/5 activity post inhibitor washout: within half an hour
